Measurements as given in ChEMBL document CHEMBL1125351, “Isobenzofurans as conformationally constrained miconazole analogues with improved antifungal potency” (1992).
≈ marks a conversion by molar mass, not a printed value.

System: Candida tropicalis
Assay: Minimum inhibitory concentration against Candida tropicalis using eagles minimum essential medium (EMEM)
Assay type: functional
Details: not given
Procedure, shortened: (§1)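 Candida MICs in Eagle's minimum essential medium, pH 7.0. Compounds in DMSO or ethanol were serially diluted in medium, inoculated and incubated at 37 °C under CO₂. […] The summary value is the geometric mean of the MICs across strains.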
In the case of `Fc1ccc(C2(Cn3ccnc3)OCc3ccccc32)c(F)c1` (centres undefined), the MIC is reported as < 0.031 µg/mL.
In the case of `Clc1ccc(C2(Cn3ccnc3)OCCc3ccccc32)cc1` (centres undefined), the MIC is reported as < 0.031 µg/mL.
For `Clc1ccc(CC2(Cn3ccnc3)OCc3ccccc32)cc1` (centres undefined), the MIC was 0.25 µg/mL (≈ 0.77 µM).
For `c1ccc(-c2ccc(C3(Cn4ccnc4)OCc4ccccc43)cc2)cc1` (centres undefined), the MIC was 0.063 µg/mL (≈ 0.179 µM).

System: Candida albicans
Assay: Minimum inhibitory concentration against Candida albicans at a pH of 5.7 using SDB medium
Assay type: functional
Details: not given
Procedure, shortened: (§2)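 Broth dilution in Sabouraud dextrose broth, pH 5.7. Compounds dissolved in DMSO or ethanol, serially diluted in medium, inoculated and incubated at 27 °C. Wells read visually at 48 h. MIC is the lowest concentration giving complete growth inhibition.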
For `Fc1ccc(C2(Cn3ccnc3)OCc3ccccc32)c(F)c1` (centres undefined), the MIC was > 64 µg/mL.
With `Clc1ccc(C2(Cn3ccnc3)OCCc3ccccc32)cc1` (centres undefined) the MIC was 64 µg/mL (≈ 197 µM).
For `Clc1ccc(CC2(Cn3ccnc3)OCc3ccccc32)cc1` (centres undefined), the MIC was > 64 µg/mL.
Work on `c1ccc(-c2ccc(C3(Cn4ccnc4)OCc4ccccc43)cc2)cc1` (centres undefined) yielded an MIC of 32 µg/mL (≈ 90.8 µM).

System: Trichophyton benhamiae
Assay: Minimum inhibitory concentration against Trichophyton mentagrophytes at a pH of 5.7 using SDB medium
Assay type: functional, Arthroderma benhamiae
Details: not given
Procedure, shortened: (§3)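 Dermatophyte isolates tested by serial broth dilution in SDB, pH 5.7. Compound stocks in DMSO or ethanol, incubated at 27 °C, and growth read visually at 72 h. MIC is the lowest concentration with no visible growth. The summary value is the geometric mean of the MICs across the organisms.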
Compound `Fc1ccc(C2(Cn3ccnc3)OCc3ccccc32)c(F)c1` (centres undefined) has an MIC of 0.5 µg/mL (≈ 1.6 µM).
For `Clc1ccc(C2(Cn3ccnc3)OCCc3ccccc32)cc1` (centres undefined), the MIC was 0.125 µg/mL (≈ 0.385 µM).
For `Clc1ccc(CC2(Cn3ccnc3)OCc3ccccc32)cc1` (centres undefined), the MIC was 8 µg/mL (≈ 24.6 µM).
For `c1ccc(-c2ccc(C3(Cn4ccnc4)OCc4ccccc43)cc2)cc1` (centres undefined), the MIC was < 0.031 µg/mL.

System: Candida albicans
Assay: Minimum inhibitory concentration against Candida stellatoidea at a pH of 5.7 using SDB medium
Assay type: functional
Details: not given
Procedure, shortened: as §2
For `Fc1ccc(C2(Cn3ccnc3)OCc3ccccc32)c(F)c1` (centres undefined), the MIC was > 64 µg/mL.
Work on `Clc1ccc(C2(Cn3ccnc3)OCCc3ccccc32)cc1` (centres undefined) yielded an MIC of 64 µg/mL (≈ 197 µM).
For `Clc1ccc(CC2(Cn3ccnc3)OCc3ccccc32)cc1` (centres undefined), the MIC was > 64 µg/mL.
`c1ccc(-c2ccc(C3(Cn4ccnc4)OCc4ccccc43)cc2)cc1` (centres undefined) gave an MIC of 16 µg/mL (≈ 45.4 µM).

System: Microsporum canis
Assay: Minimum inhibitory concentration against Microsporum canis at a pH of 5.7 using SDB medium
Assay type: functional
Details: not given
Procedure, shortened: as §3
For `Fc1ccc(C2(Cn3ccnc3)OCc3ccccc32)c(F)c1` (centres undefined), the MIC was 2 µg/mL (≈ 6.4 µM).
Work on `Clc1ccc(C2(Cn3ccnc3)OCCc3ccccc32)cc1` (centres undefined) yielded an MIC of 1 µg/mL (≈ 3.08 µM).
For `Clc1ccc(CC2(Cn3ccnc3)OCc3ccccc32)cc1` (centres undefined), the MIC was 4 µg/mL (≈ 12.3 µM).
Compound `c1ccc(-c2ccc(C3(Cn4ccnc4)OCc4ccccc43)cc2)cc1` (centres undefined) has an MIC of 1 µg/mL (≈ 2.84 µM).

System: Nannizzia gypsea
Assay: Minimum inhibitory concentration against Microsporum gypseum at a pH of 5.7 using SDB medium
Assay type: functional
Details: not given
Procedure, shortened: as §3
For `Clc1ccc(C2(Cn3ccnc3)OCCc3ccccc32)cc1` (centres undefined), the MIC was 1 µg/mL (≈ 3.08 µM).
Compound `Clc1ccc(CC2(Cn3ccnc3)OCc3ccccc32)cc1` (centres undefined) has an MIC of 32 µg/mL (≈ 98.5 µM).
`c1ccc(-c2ccc(C3(Cn4ccnc4)OCc4ccccc43)cc2)cc1` (centres undefined) gave an MIC of 8 µg/mL (≈ 22.7 µM).

System: Arthrodermataceae
Assay: Compound is evaluated for geometric mean of MIC values of dermatophytes
Assay type: functional
Parameters: unit not given beside the values
Details: not given
Procedure, shortened: as §3
`Fc1ccc(C2(Cn3ccnc3)OCc3ccccc32)c(F)c1` (centres undefined) showed a Geometric mean of 2.5.
With `Clc1ccc(C2(Cn3ccnc3)OCCc3ccccc32)cc1` (centres undefined) the Geometric mean was <0.22.
`Clc1ccc(CC2(Cn3ccnc3)OCc3ccccc32)cc1` (centres undefined) showed a Geometric mean of 4.6.

System: not listed separately
Assay: Geometric mean for the above three species of Candida, tested in EMEM medium
Assay type: functional
Details: not given
Procedure, shortened: as §1
For `Fc1ccc(C2(Cn3ccnc3)OCc3ccccc32)c(F)c1` (centres undefined), the Geometric mean was < 0.02.
With `Clc1ccc(C2(Cn3ccnc3)OCCc3ccccc32)cc1` (centres undefined) the Geometric mean was < 0.02.
With `Clc1ccc(CC2(Cn3ccnc3)OCc3ccccc32)cc1` (centres undefined) the Geometric mean was 0.25.
`c1ccc(-c2ccc(C3(Cn4ccnc4)OCc4ccccc43)cc2)cc1` (centres undefined) gave a Geometric mean of 0.16.

System: Candida
Assay: Compound is evaluated for geometric mean of MIC values of Candida species
Assay type: functional
Parameters: unit not given beside the values
Details: not given
In the case of `Fc1ccc(C2(Cn3ccnc3)OCc3ccccc32)c(F)c1` (centres undefined), the Geometric mean is reported as 48.
In the case of `Clc1ccc(C2(Cn3ccnc3)OCCc3ccccc32)cc1` (centres undefined), the Geometric mean is reported as 51.
With `Clc1ccc(CC2(Cn3ccnc3)OCc3ccccc32)cc1` (centres undefined) the Geometric mean was >78.
Work on `c1ccc(-c2ccc(C3(Cn4ccnc4)OCc4ccccc43)cc2)cc1` (centres undefined) yielded a Geometric mean of 7.2.

System: Cricetinae gen. sp.
Assay: Inhibition of Vaginal Candida (C-60 strain) infection in Hamsters, estimated as Percent Area under curve at 0.05 % concentration after 4 days of administration
Assay type: functional, Cricetulus griseus
Details: not given
Procedure, shortened: (§4)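 Hamster vaginal C. albicans infection (strains C43 or C60; 10 animals per compound). From day 5 post-infection, a cotton pellet holding 0.15 mL of 0.05% or 0.01% (w/w) compound in EtOH–PEG 400–glycerol (10:45:45) was inserted once daily for 4 or 8 days. Vaginal swabs were filtered and the filters cultured on SDA at 37 °C for 48 h. Read-out was the area under the % negative cultures versus time curve.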
`Fc1ccc(C2(Cn3ccnc3)OCc3ccccc32)c(F)c1` (centres undefined) gave an Inhibition of 88%.

System: Epidermophyton floccosum
Assay: Minimum inhibitory concentration against Epidermophyton floccosum at a pH of 5.7 using SDB medium
Assay type: functional
Details: not given
Procedure, shortened: as §3
With `Clc1ccc(C2(Cn3ccnc3)OCCc3ccccc32)cc1` (centres undefined) the MIC was < 0.031 µg/mL.
For `Clc1ccc(CC2(Cn3ccnc3)OCc3ccccc32)cc1` (centres undefined), the MIC was 0.25 µg/mL (≈ 0.77 µM).
In the case of `c1ccc(-c2ccc(C3(Cn4ccnc4)OCc4ccccc43)cc2)cc1` (centres undefined), the MIC is reported as < 0.031 µg/mL.

System: Candida parapsilosis
Assay: Minimum inhibitory concentration against Candida parapsilosis at a pH of 5.7 using SDB medium
Assay type: functional
Details: Lodderomyces parapsilosis
Procedure, shortened: as §2
Compound `Fc1ccc(C2(Cn3ccnc3)OCc3ccccc32)c(F)c1` (centres undefined) has an MIC of 0.25 µg/mL (≈ 0.8 µM).
`Clc1ccc(C2(Cn3ccnc3)OCCc3ccccc32)cc1` (centres undefined) gave an MIC of 2 µg/mL (≈ 6.16 µM).
Work on `Clc1ccc(CC2(Cn3ccnc3)OCc3ccccc32)cc1` (centres undefined) yielded an MIC of 4 µg/mL (≈ 12.3 µM).
For `c1ccc(-c2ccc(C3(Cn4ccnc4)OCc4ccccc43)cc2)cc1` (centres undefined), the MIC was < 0.031 µg/mL.

System: Candida albicans
Assay: Minimum inhibitory concentration against Candida stellatoidea using eagles minimum essential medium (EMEM)
Assay type: functional
Details: not given
Procedure, shortened: as §1
In the case of `Fc1ccc(C2(Cn3ccnc3)OCc3ccccc32)c(F)c1` (centres undefined), the MIC is reported as < 0.031 µg/mL.
For `Clc1ccc(C2(Cn3ccnc3)OCCc3ccccc32)cc1` (centres undefined), the MIC was < 0.031 µg/mL.
In the case of `Clc1ccc(CC2(Cn3ccnc3)OCc3ccccc32)cc1` (centres undefined), the MIC is reported as 0.25 µg/mL (≈ 0.77 µM).
In the case of `c1ccc(-c2ccc(C3(Cn4ccnc4)OCc4ccccc43)cc2)cc1` (centres undefined), the MIC is reported as 0.125 µg/mL (≈ 0.355 µM).

System: Candida albicans
Assay: Minimum inhibitory concentration against Candida albicans using eagles minimum essential medium (EMEM)
Assay type: functional
Details: not given
Procedure, shortened: as §1
For `Fc1ccc(C2(Cn3ccnc3)OCc3ccccc32)c(F)c1` (centres undefined), the MIC was < 0.031 µg/mL.
With `Clc1ccc(C2(Cn3ccnc3)OCCc3ccccc32)cc1` (centres undefined) the MIC was < 0.031 µg/mL.
In the case of `Clc1ccc(CC2(Cn3ccnc3)OCc3ccccc32)cc1` (centres undefined), the MIC is reported as 0.25 µg/mL (≈ 0.77 µM).
With `c1ccc(-c2ccc(C3(Cn4ccnc4)OCc4ccccc43)cc2)cc1` (centres undefined) the MIC was 0.25 µg/mL (≈ 0.709 µM).

System: Cricetinae gen. sp.
Assay: Inhibition of Vaginal Candida (C-60 strain) infection in Hamsters, estimated as Percent Area under curve at 0.01 % concentration after 4 days of administration
Assay type: functional, Cricetulus griseus
Details: not given
Procedure, shortened: as §4
In the case of `Fc1ccc(C2(Cn3ccnc3)OCc3ccccc32)c(F)c1` (centres undefined), the Inhibition is reported as 69%.

System: Candida tropicalis
Assay: Minimum inhibitory concentration against Candida tropicalis at a pH of 5.7 using SDB medium
Assay type: functional
Details: not given
Procedure, shortened: as §2
Work on `Fc1ccc(C2(Cn3ccnc3)OCc3ccccc32)c(F)c1` (centres undefined) yielded an MIC of 64 µg/mL (≈ 205 µM).
Compound `Clc1ccc(C2(Cn3ccnc3)OCCc3ccccc32)cc1` (centres undefined) has an MIC of 64 µg/mL (≈ 197 µM).
For `Clc1ccc(CC2(Cn3ccnc3)OCc3ccccc32)cc1` (centres undefined), the MIC was > 64 µg/mL.
For `c1ccc(-c2ccc(C3(Cn4ccnc4)OCc4ccccc43)cc2)cc1` (centres undefined), the MIC was 32 µg/mL (≈ 90.8 µM).

System: Trichophyton rubrum
Assay: Minimum inhibitory concentration against Trichophyton rubrum at a pH of 5.7 using SDB medium
Assay type: functional
Details: not given
Procedure, shortened: as §3
With `Fc1ccc(C2(Cn3ccnc3)OCc3ccccc32)c(F)c1` (centres undefined) the MIC was 16 µg/mL (≈ 51.2 µM).
`Clc1ccc(C2(Cn3ccnc3)OCCc3ccccc32)cc1` (centres undefined) showed an MIC of 0.25 µg/mL (≈ 0.77 µM).
`Clc1ccc(CC2(Cn3ccnc3)OCc3ccccc32)cc1` (centres undefined) showed an MIC of 8 µg/mL (≈ 24.6 µM).
For `c1ccc(-c2ccc(C3(Cn4ccnc4)OCc4ccccc43)cc2)cc1` (centres undefined), the MIC was < 0.031 µg/mL.
